Data: ChEMBL document CHEMBL1123678, “Octahydropyrazino[2',3':3,4]pyrido[1,2-a]indoles. A new class of potent antihypertensive agents” (1987)
The source made the active and inactive calls. No cut-off for these calls is given here.

Experiments:
Rattus norvegicus [1] = assay: Vasopressor responses to epinephrine as a measure of the alpha-1-adrenoceptor blocking activity at 5 mg/kg administered orally was reported to be antagonized; assay type: functional, organism-based; parameters: dose 5 mg/kg; conditions: filed as antagonist
Rattus norvegicus [2] = assay: Antihypertensive activity was determined in cannulated spontaneously hypertensive rats(SHR) and maximum decrease of mean arterial blood pressure (MABP) at 25 mg/kg oral dose; assay type: functional, Artery
Procedure, shortened: (§1)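 Cannulated SHR given compound by gastric gavage in 0.5% methylcellulose (5 mL/kg), doses 0.1–50 mg/kg, 4–8 animals per dose, after 1-h equilibration. MABP recorded for 4 h; maximal % decrease reported with time to peak effect. Significance by two-way analysis of variance.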

Rattus norvegicus [3] = assay: Antihypertensive activity was determined in cannulated spontaneously hypertensive rats(SHR) and maximum decrease of mean arterial blood pressure (MABP) at 2.5 mg/kg oral dose; assay type: functional, Artery; procedure, shortened: as §1
Rattus norvegicus [4] = assay: Antihypertensive activity was determined in cannulated spontaneously hypertensive rats(SHR) and heart rate response was reported to reduce by 10-25% after 4 hr at a peroral dose of 5 mg/kg; assay type: functional, organism-based; parameters: dose 5 mg/kg
Rattus norvegicus [5] = assay: Antihypertensive activity was determined in cannulated spontaneously hypertensive rats(SHR) and activity rating was given with respect to MABP values at 25 mg/kg oral dose;lowering MABP by 20-30% at 5 mg/kg and by 10-20% at 1-2.5 mg/kg; assay type: functional, organism-based
Procedure, shortened: (§2)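 Cannulated SHR dosed orally (gavage) in 0.5% methylcellulose, 5 mL/kg; 4–8 rats per dose. MABP monitored 4 h, maximal change taken. Rating scale: 0 = no significant activity at 50 mg/kg, stepping up to 6 = MABP fall >40% at 10 mg/kg and 10–20% at 0.25–1 mg/kg, based on % MABP decreases at set doses.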

Rattus norvegicus [6] = assay: Antihypertensive activity was determined in cannulated spontaneously hypertensive rats(SHR) and marked bradycardia was reported at a dose of 25 mg/kg; assay type: functional, organism-based; parameters: dose 25 mg/kg
Rattus norvegicus [7] = assay: Vasopressor responses to epinephrine as a measure of the alpha-1-adrenoceptor blocking activity at 2.5 mg/kg administered orally was reported to be antagonized; assay type: functional, organism-based; parameters: dose 2.5 mg/kg; conditions: filed as antagonist
Rattus norvegicus [8] = assay: Vasopressor responses to epinephrine as a measure of the alpha-1-adrenoceptor blocking activity at 25 mg/kg administered orally was reported to be antagonized; assay type: functional, organism-based; parameters: dose 25 mg/kg; conditions: filed as antagonist
Rattus norvegicus [9] = assay: Antihypertensive activity was determined in cannulated spontaneously hypertensive rats(SHR) and maximum decrease of mean arterial blood pressure (MABP) at 5 mg/kg oral dose; assay type: functional, Artery; procedure, shortened: as §1
Rattus norvegicus [10] = assay: Antihypertensive activity was determined in cannulated spontaneously hypertensive rats(SHR) and heart rate response was reported to be reduce by 10-25% after 4 hr at a dose of 50 mg/kg; assay type: functional, organism-based; parameters: dose 50 mg/kg
Rattus norvegicus [11] = assay: Antihypertensive activity was determined in cannulated spontaneously hypertensive rats(SHR) and maximum decrease of mean arterial blood pressure (MABP) at 50 mg/kg oral dose; assay type: functional, Artery; procedure, shortened: as §1
Rattus norvegicus [12] = assay: Antihypertensive activity was determined in cannulated spontaneously hypertensive rats(SHR) and activity rating was given with respect to MABP values at 10 mg/kg oral dose;a decrease of MABP by >40% at 10 mg/kg and by 10-207; assay type: functional, organism-based; procedure, shortened: as §2
Rattus norvegicus [13] = assay: Antihypertensive activity was determined in cannulated spontaneously hypertensive rats(SHR) and maximum decrease of mean arterial blood pressure (MABP) at 0.5 mg/kg oral dose; assay type: functional, Artery; procedure, shortened: as §1
Rattus norvegicus [14] = assay: Antihypertensive activity was determined in cannulated spontaneously hypertensive rats(SHR) and maximum decrease of mean arterial blood pressure (MABP) at 10 mg/kg oral dose; assay type: functional, Artery; procedure, shortened: as §1
Rattus norvegicus [15] = assay: Antihypertensive activity was determined in cannulated spontaneously hypertensive rats(SHR) and maximum decrease of mean arterial blood pressure (MABP) at 1 mg/kg oral dose; assay type: functional, Artery; procedure, shortened: as §1
Rattus norvegicus [16] = assay: Vasopressor responses to epinephrine as a measure of the alpha-1-adrenoceptor blocking activity at 25 mg/kg administered orally was reported to be slightly; assay type: functional, organism-based; parameters: dose 25 mg/kg
Rattus norvegicus [17] = assay: Vasopressor responses to epinephrine as a measure of the alpha-1-adrenoceptor blocking activity at 10 mg/kg administered orally was reported to be potentiated; assay type: functional, organism-based; parameters: dose 10 mg/kg
Rattus norvegicus [18] = assay: Antihypertensive activity was determined in cannulated spontaneously hypertensive rats(SHR) and heart rate response was reported to reduce by 10-25% after 4 hr at a peroral dose of 25 mg/kg; assay type: functional, organism-based; parameters: dose 25 mg/kg
Rattus norvegicus [19] = assay: Antihypertensive activity was determined in cannulated spontaneously hypertensive rats(SHR) and activity rating was given with respect to MABP values at 25 mg/kg oral dose;MABP reduced by 15-25% and an appreciable antihypertensive at 2.5-5 mg/kg; assay type: functional, organism-based; parameters: dose 25 mg/kg
Rattus norvegicus [20] = assay: Vasopressor responses to epinephrine as a measure of the alpha-1-adrenoceptor blocking activity at 10 mg/kg administered orally was reported to be reversed; assay type: functional, organism-based; parameters: dose 10 mg/kg
Rattus norvegicus [21] = assay: Antihypertensive activity was determined in cannulated spontaneously hypertensive rats(SHR) and heart rate response was reported to reduce by 10-25% after 4 hr at a peroral dose of 10 mg/kg; assay type: functional, organism-based; parameters: dose 10 mg/kg
Rattus norvegicus [22] = assay: Vasopressor responses to epinephrine as a measure of the alpha-1-adrenoceptor blocking activity at 1 mg/kg administered orally was reported to be reversed; assay type: functional, organism-based; parameters: dose 1 mg/kg
Rattus norvegicus [23] = assay: Vasopressor responses to epinephrine as a measure of the alpha-1-adrenoceptor blocking activity at 2.5 mg/kg administered orally was reported to be reversed; assay type: functional, organism-based; parameters: dose 2.5 mg/kg
Rattus norvegicus [24] = assay: Antihypertensive activity was determined in cannulated spontaneously hypertensive rats(SHR) and marked bradycardia was reported at a dose of 10 mg/kg; assay type: functional, organism-based; parameters: dose 10 mg/kg
Rattus norvegicus [25] = assay: Vasopressor responses to epinephrine as a measure of the alpha-1-adrenoceptor blocking activity at 50 mg/kg administered orally was reported to be antagonized; assay type: functional, organism-based; parameters: dose 50 mg/kg
Rattus norvegicus [26] = assay: Antagonism of vasopressor responses to epinephrine as a measure of the alpha-1-adrenoceptor blocking activity at 10 mg/kg administered orally was reported to have no change; assay type: functional, organism-based; parameters: dose 10 mg/kg

SMILES: O=C(NC1CCN(CCc2c[nH]c3ccccc23)CC1)c1ccccc1 [INDORAMIN]
- Activity (Rattus norvegicus [1]): Antagonist
- Decrease in MABP (Rattus norvegicus [2]): 40%
- Decrease in MABP (Rattus norvegicus [3]): 12%
- HR (Rattus norvegicus [4]): Active
- Activity rating (Rattus norvegicus [5]): Active
- HR (Rattus norvegicus [6]): Active
- Activity (Rattus norvegicus [7]): Antagonist
- Activity (Rattus norvegicus [8]): Antagonist
- Decrease in MABP (Rattus norvegicus [9]): 29%

SMILES: CCN1CCN(CC)[C@H]2c3c(C)c4ccccc4n3CC[C@H]21.Cl.Cl
- HR (Rattus norvegicus [10]): Heart rate response was reported to be reduce by 10-25% after 4 hr at a dose of 25 mg/kg
- Decrease in MABP (Rattus norvegicus [11]): 25%

SMILES: COc1cc2nc(N3CCN(C(=O)c4ccco4)CC3)nc(N)c2cc1OC [PRAZOSIN]
- Activity rating (Rattus norvegicus [12]): Active
- Decrease in MABP (Rattus norvegicus [13]): 35%
- Decrease in MABP (Rattus norvegicus [14]): 49%
- Decrease in MABP (Rattus norvegicus [15]): 46%

SMILES: Cc1c2n(c3ccccc13)CCC1NCCNC21 (configuration not stated)
- Activity (Rattus norvegicus [16]): Vasopressor response potentiated
- Decrease in MABP (Rattus norvegicus [2]): 27%
- Activity (Rattus norvegicus [17]): Vasopressor response potentiated
- Decrease in MABP (Rattus norvegicus [14]): 19%
- HR (Rattus norvegicus [18]): Heart rate response was reported to reduce by 10-25% after 4 hr at a peroral dose of 25 mg/kg
- Activity rating (Rattus norvegicus [19]): MABP reduced by 15-25% and an appreciable antihypertensive at 2.5-5 mg/kg

SMILES: CCCCN1CCN(CC)C2CCn3c(c(C)c4ccccc43)C21.Cl.Cl (configuration not stated)
- Activity (Rattus norvegicus [20]): Vasopressor response reversed
- HR (Rattus norvegicus [21]): Heart rate response was reported to reduce by 10-25% after 4 hr at a peroral dose of 10 mg/kg
- Decrease in MABP (Rattus norvegicus [14]): 36%
- Decrease in MABP (Rattus norvegicus [15]): 16%
- Activity (Rattus norvegicus [22]): Vasopressor response reversed

SMILES: Br.CCCN1CCN(CC)C2CCn3c(c(C)c4ccccc43)C21 (configuration not stated)
- Activity (Rattus norvegicus [23]): Vasopressor response reversed
- Activity (Rattus norvegicus [20]): Vasopressor response reversed
- Decrease in MABP (Rattus norvegicus [14]): 42%
- Decrease in MABP (Rattus norvegicus [3]): 24%
- Decrease in MABP (Rattus norvegicus [15]): 13%
- Activity (Rattus norvegicus [22]): Vasopressor response reversed
- HR (Rattus norvegicus [24]): Heart rate response was reported to reduce by 10-25% after 4 hr at a peroral dose of 1.0 mg/kg

SMILES: Cc1c2n(c3ccccc13)CCC1C2N(C)CCN1C (configuration not stated)
- Activity (Rattus norvegicus [20]): Vasopressor response reversed
- HR (Rattus norvegicus [21]): Heart rate response was reported to reduce by 10-25% after 4 hr at a peroral dose of 10 mg/kg
- HR (Rattus norvegicus [4]): Heart rate response was reported to reduce by 10-25% after 4 hr at a peroral dose of 10 mg/kg
- HR (Rattus norvegicus [10]): Heart rate response was reported to be reduce by 10-25% after 4 hr at a dose of 50 mg/kg
- Activity (Rattus norvegicus [25]): Vasopressor response antagonized

SMILES: CCN1CCNC2CCn3c(c(C)c4ccccc43)C21 (configuration not stated)
- HR (Rattus norvegicus [21]): Heart rate response was reported to reduce by 10-25% after 4 hr at a peroral dose of 10 mg/kg
- Decrease in MABP (Rattus norvegicus [14]): 14%
- Activity (Rattus norvegicus [26]): inactive

SMILES: Cc1c2n(c3ccccc13)CCC1C2N(C)CCN1C.Cl.Cl (configuration not stated)
- Decrease in MABP (Rattus norvegicus [11]): 12%
